# Only some compounds are listed: those with a hit (about 1.3% of all), similar ones and a draw of the others.
# Diaphorase inh = counter-screen for diaphorase-based assays: diaphorase inhibitors and chemical oxidizers | diaphorase resazurin-to-resorufin fluorescence, NADH, 16 min; bacterial (C. kluyveri) enzyme, not human | hit rate 0.69% among 190,000 | inhibition, % at 20 µM;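 active means primary screen inhibition at 20 µM above a set limit, cut at about 50% in these data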;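 further: plate controls were DMSO with full reaction for no effect and wells lacking NADH for full effect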
#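 System: Diaphorase enzyme from Clostridium kluyveri | Amount: Enzyme working solution with 0.14 U/mL diaphorase | Benchmarks: No-NADH positive control and DMSO neutral control | Signal: Fluorescence of resorufin formed from resazurin, Ex 544/Em 590 nm | Schedule: 16-min room-temperature incubation before reading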
# PfG6PD inh = PfG6PD (Plasmodium falciparum) enzyme inhibition; PfGluPho enzyme, NADPH resazurin-diaphorase fluorescence; hit rate 0.78% among 350,000; inhibition, % at 20 µM;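 active means inhibition reaching at least a set limit at 20 µM in the primary screen, cut at about 59% in these data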;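 further: 0% = DMSO wells with substrate and 100% = DMSO wells lacking glucose-6-phosphate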
# TbHK1 inh = blocks Trypanosoma brucei hexokinase 1 activity | recombinant TbHK1, G6PDH-coupled NADH A340 | inhibition, % at 10 µM | hit rate 0.11% among 220,000 | AID 1430;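 active means inhibition of 50% or more in the single-dose primary screen; inactive means inhibition below 50%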
# G6PDH counter = L. mesenteroides G6PDH inhibition counter-screen. AID 1020. hit rate 0.12% among 200,000. inhibition, % at 5 µM. Purified L. mesenteroides G6PDH, diaphorase/resazurin coupled fluorescence, 45 min; in the data active means inhibition above about 50%
# HKDC1 inh = inhibitors of human hexokinase HKDC1. hit rate 0.16% among 340,000. inhibition, % at 20 µM. recombinant HKDC1, G6PDH/diaphorase resazurin coupled fluorescence. Q2TB90;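 active means inhibition above about 35% when tested at 20 µM, limit read from the data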;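 further: plate controls were DMSO wells with enzyme for no effect and DMSO wells lacking enzyme for full effect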
#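 test system = in-house recombinant HK5 (HKDC1) enzyme | amount = HKDC1 at 5 µg/mL | control set = DMSO-enzyme wells negative, buffer-substituted wells positive | compound = one dose of 20 µM, 1% DMSO | schedule = reaction time 90 min, room temperature, protected from light | technique = resorufin fluorescence at 613 nm | reagent = glucose with 1 mM ATP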
# * marks the source's active call; other numbers are inactive results; . = not tested or not shown.
SMILES,Diaphorase inh,PfG6PD inh,TbHK1 inh,G6PDH counter,HKDC1 inh
O=[N+]([O-])c1ccc(N/N=C/c2ccc[nH]2)cc1,27,81*,-10,8,-4
NC1=NC(=O)/C(=C/c2c(OS(=O)(=O)c3ccc(Cl)cc3)ccc3ccccc23)S1,4,5,16,-1,5
C=CCNC(=O)C1CC1(c1cccc(C)c1)c1cccc(C)c1 (centres undefined),.,7,.,.,-1
Cc1cccc2cc(C(c3nnnn3CC3CCCO3)N3CCCc4ccccc43)c(=O)[nH]c12 (centres undefined),60*,-2,-8,5,1
CCN(CC)c1ccc(N)cc1,.,51,.,.,2
COc1ccccc1-c1nc(C#N)c(N2CCN(c3ccccc3)CC2)o1,18,10,-11,-55,-1
OC1(c2cccc(C(F)(F)F)c2)CCN(Cc2nnnn2CCc2ccccc2)CC1,20,-10,-2,4,8
O=C(C1=C[C@H](c2ccc(C(F)(F)F)cc2)C[C@H](OCc2ccc(CO)cc2)O1)N1CCCCCCC1,50*,7,-8,13,5
N#Cc1c(NC(=O)CSc2ncnc3sccc23)oc(-c2ccco2)c1-c1ccco1,60*,4,-3,19,13
O=C(O)CCCn1c(=S)[nH]c2c(sc3ccc([N+](=O)[O-])cc32)c1=O,84*,-1,2,-4,-1
COc1ccc(N2CSC3=C(C#N)C(c4cccs4)CC(=O)N3C2)cc1 (centres undefined),53*,-1,-3,38,-6
NNC(=O)c1nnn(-c2nonc2N)c1CN1CCc2ccccc2C1,19,-9,3,14,-1
CN(C)/C=C1\Oc2ccc3ccccc3c2C1=O,70*,30,-18,34,12
Cc1ccc(NC(=O)c2ccc3c(c2)CCN3S(C)(=O)=O)cc1,.,3,.,.,.
N#CC1=C2SCC(O)(c3ccccc3)N2C(=O)CC1c1ccccc1 (centres undefined),28,8,-25,14,8
Nc1ccnn1Cc1cccs1,18,-3,-2,1,-3
CC(=O)Nc1ccc(S(=O)(=O)N2CCN(C(=O)N3CCCC3)CC2)cc1,.,-16,.,.,-6
COc1ccc(OC2C(=O)N(c3cc(C)ccc3C)C2c2ccc(OC)c(OC)c2)cc1 (centres undefined),22,23,8,-13,-6
COC(=O)CCC(=O)OC1(C)C(=O)C2=CN(CCc3c[nH]c4ccccc34)C(c3ccc(OC)cc3)=CC2=C(Br)C1=O (centres undefined),.,53,.,.,28
COc1cc(/C=N/NC(=O)C(Cc2c[nH]c3ccccc23)NC(=O)OCC(C)C)cc([N+](=O)[O-])c1OCc1ccccc1 (centres undefined),71*,-4,-13,15,8
Cc1ccc(Nc2c([N+](=O)[O-])ccc3nonc23)c(C)c1,.,7,.,.,-3
Nc1nc(-c2cc(Cl)cc(Cl)c2OC(F)F)cs1,13,36,6,5,-3
Cc1ccc(-n2sc3ccccc3c2=O)cc1S(=O)(=O)N1CCCCC1,46,127*,93*,-12,3
O=C(c1ccccc1)c1coc2c1C(=O)c1ccccc1C2=O,-16,-9,-3,53*,-2
COC(=O)CCC(=O)OC1(C)C(=O)C=C2C=C(C3CC3)N(CCCCO)C=C2C1=O (centres undefined),.,52,-22,.,20
SMILES,Diaphorase inh,PfG6PD inh,TbHK1 inh,G6PDH counter,HKDC1 inh
O=c1cc(-c2ccc([N+](=O)[O-])cc2)c2ccc(O)cc2o1,9,-22,0,8,-1
CCC1CCc2c(sc(NC(=O)c3ccco3)c2C(N)=O)C1 (centres undefined),24,8,-12,2,5
COc1cc(Cc2ccc(N)c(OC)c2)ccc1N,10,14,-5,-2,1
O=C(NCc1nc(-c2ccccc2)cs1)c1ccccc1,4,-3,-3,7,-6
C=CCn1c(N)c(C(=O)NCC2CCCO2)sc1=S (centres undefined),1,20,-27,16,-8
Cc1cc(C)c2c(=O)n(CC(=O)N3CCC(Cc4ccccc4)CC3)sc2n1,29,.,-3,-41,.
CC(C)N1CC=C2C(C#N)=C(N)C(C#N)(C#N)[C@H](c3ccoc3)[C@H]2C1,62*,.,-8,15,.
O=C(Oc1cccc2cccnc12)c1cccc([N+](=O)[O-])c1,34,8,4,59*,6

# High-throughput results (PubChem BioAssay)
